# According to PubChem BioAssay AID504382 (The Scripps Research Institute Molecular Screening Center, 2011):
# In all, about 2,500 compounds went through this assay and about 460 (18%) were called active.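 The calls were made as follows: active = mean activation above a cutoff of low control average plus 3 SD from the earlier screen (cut at about 12% in these data); inactive = the rest.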 Only a sample is shown.
# Test: compound fluorescence interference without thin filaments, confirmation, artefact control for cardiac RTF calcium sensitizer project, biochemical (AID 504382)
# Settings: IANBD fluorescence interference counterscreen, buffer, EC20 Ca2+; at 7.2 µM; hits give high values; scaled: EC20 calcium 0, EC100 calcium 100
# Procedure, shortened: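 Also added: EC20 calcium, 0.472 mM; dosing: single nominal 7.2 µM compound dose, 0.7% DMSO final; timing: 15 min, 25 °C; detection: fluorescence intensity, excitation 480 nm, emission 540 nm; replicates: each compound tested in triplicate wells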
row,SMILES,fluorescence artifact activation
1,CCc1cc(=O)n2c([nH]c3ccccc32)c1C#N,0.24% (inactive)
2,CC(=O)Oc1ccc2c(c1)Oc1cc(OC(C)=O)ccc1C21OC(=O)c2ccccc21,13.6% (active)
3,CCn1c(NC(=O)Nc2cccc(C)c2C)cc2sccc21,0.08% (inactive)
4,COc1cc(OC)c(OC)cc1/C=C1/Cc2ccccc2C1=O,-0.02% (inactive)
5,Nc1ccc(-c2c3ccc(=O)cc-3oc3cc(O)ccc23)cc1C(=O)O,-0.02% (inactive)
6,O=C(Nc1ccccc1)C1CC2CCCC(C1)C2=O (stereo not drawn),2.4% (inactive)
7,Cc1cc(C)n(CC(O)COc2ccccc2)n1 (stereo not drawn),0.59% (inactive)
8,CCN1/C(=C/c2ccc3cc(C)cc(C)c3[n+]2CC)Sc2cc(C)ccc21,0.44% (inactive)
9,CCC/C(C#Cc1ccc(N(C)C)cc1)=C1/c2ccccc2C(=O)N1c1ccccc1,17.9% (active)
10,CC1CN(c2ccc(NS(=O)(=O)c3ccccc3)cc2C(=O)O)CC(C)O1 (stereo not drawn),31.9% (active)
11,CC(=O)N(C)c1ccc(C(O)(C(F)(F)F)C(F)(F)F)cc1,7.43% (inactive)
12,CC1=NN(c2ccc(C)c(C)c2)C(=O)/C1=C/c1ccc2c(c1)n(C)c(=O)n2C,16.1% (active)
13,COc1ccc(/C=c2\s/c(=C/C(=O)c3ccc(C)cc3)[nH]c2=O)c(OC)c1,0.16% (inactive)
14,N#Cc1cc(C(=O)c2cc(F)ccc2O)cn(-c2nccs2)c1=O,0.01% (inactive)
15,O=C(Oc1ccc2c(c1)O/C(=C\c1ccncc1)C2=O)c1ccccc1,33% (active)
16,CCN1CCN(Cc2c(O)ccc3c2O/C(=C\c2ccc(C)cc2)C3=O)CC1,0.17% (inactive)
17,Cc1ccc(/C=C2/NC(=O)N(Cc3ccccc3F)C2=O)s1,0.1% (inactive)
18,COC(=O)c1cc(N2CCN(C)CC2)nc2ccccc12,0.05% (inactive)
19,CC(C)CN1CCC(C(=O)N2CCN(c3ccccc3F)CC2)CC1,-0.02% (inactive)
20,COc1cc([N+](=O)[O-])ccc1NC(=O)COC(=O)c1n[nH]c2ccccc12,0.03% (inactive)
21,Cc1ccc(S(=O)(=O)c2cc(C#N)c(=O)[nH]c2N)cc1,6.68% (inactive)
22,COc1ccc(NC(=O)/C(C#N)=C\c2ccc(N3CCOCC3)o2)cc1,8.28% (inactive)
23,COc1ccc(-n2nnnc2SCC(=O)c2cc3ccccc3o2)cc1,12.4% (active)
24,Cc1ccc(-c2nn(-c3ccccc3)cc2/C=C2\SC(=S)N(CCCCCC(=O)O)C2=O)o1,3.75% (inactive)
25,COCCN(C(=O)CN1CCCc2ccccc21)c1c(N)n(Cc2ccccc2)c(=O)[nH]c1=O,3.59% (inactive)
26,Cc1nc(-c2ccc(C#N)cc2)cs1,-0.01% (inactive)
27,CCC(CC)c1nc(C#N)c(NC(C)c2ccccc2)o1 (stereo not drawn),0% (inactive)
28,O=C(Cn1cnc2c(cnn2-c2ccccc2)c1=O)Nc1ccc(S(=O)(=O)N2CCOCC2)cc1,7.41% (inactive)
